Assay results reported in publication PMC7003992 (Journal of medicinal chemistry, 2019).
Where two headings read alike, the source gives them in different places. Blank lines part the entries; values can stand above or below the compound they belong to.

Assays:
[1] = molecular target: T1, NTR1 (Homo sapiens, UniProt P30989); assay: β-Arrestin2-GFP NTR1 high content assay; format: cell-based
Target sequence in this assay (P30989 whole entry, species assumed): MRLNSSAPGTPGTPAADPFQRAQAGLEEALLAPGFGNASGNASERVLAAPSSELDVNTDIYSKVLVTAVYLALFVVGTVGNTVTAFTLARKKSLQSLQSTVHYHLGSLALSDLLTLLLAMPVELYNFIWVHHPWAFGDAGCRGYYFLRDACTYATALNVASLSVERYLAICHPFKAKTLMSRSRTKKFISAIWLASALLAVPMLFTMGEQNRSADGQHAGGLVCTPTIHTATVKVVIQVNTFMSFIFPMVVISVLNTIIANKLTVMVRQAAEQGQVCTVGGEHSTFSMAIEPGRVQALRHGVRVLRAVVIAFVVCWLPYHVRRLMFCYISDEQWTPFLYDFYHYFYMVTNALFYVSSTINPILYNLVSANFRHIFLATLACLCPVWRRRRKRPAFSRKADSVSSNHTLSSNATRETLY

[2] = molecular target: T1, NTR1; settings: cited from earlier work
Target sequence in this assay (P30989 whole entry, species assumed): as above

[3] = molecular target: GPR35 (Homo sapiens, UniProt Q9HC97); assay: GPCR cross reactivity, high-content assay format; format: cell-based
Sequence of GPR35 (Q9HC97 whole entry, species assumed): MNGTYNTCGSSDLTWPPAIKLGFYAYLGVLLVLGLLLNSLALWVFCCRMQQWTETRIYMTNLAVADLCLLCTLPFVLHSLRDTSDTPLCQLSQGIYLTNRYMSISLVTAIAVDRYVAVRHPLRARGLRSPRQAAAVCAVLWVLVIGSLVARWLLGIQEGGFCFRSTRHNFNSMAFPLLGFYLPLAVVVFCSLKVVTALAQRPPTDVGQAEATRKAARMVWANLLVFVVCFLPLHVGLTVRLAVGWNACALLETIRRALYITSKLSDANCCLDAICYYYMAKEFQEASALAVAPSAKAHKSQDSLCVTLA

[4] = molecular target: T1, NTR1; assay: Ca2+ flux assay; format: cell-based
Target sequence in this assay (P30989 whole entry, species assumed): as the sequence (P30989 whole entry, species assumed) above

[5] = molecular target: T1, NTR1; assay: [125I]-NT radioligand binding to cell membranes; settings: [125I]-NT 0.02 nM, increasing concentrations of compound
Target sequence in this assay (P30989 whole entry): as the sequence (P30989 whole entry, species assumed) above

[6] = molecular target: T2, NTR2 (Homo sapiens, UniProt O95665); assay: [125I]-NT radioligand binding to cell membranes; settings: [125I]-NT 0.02 nM
Target sequence in this assay (O95665 whole entry): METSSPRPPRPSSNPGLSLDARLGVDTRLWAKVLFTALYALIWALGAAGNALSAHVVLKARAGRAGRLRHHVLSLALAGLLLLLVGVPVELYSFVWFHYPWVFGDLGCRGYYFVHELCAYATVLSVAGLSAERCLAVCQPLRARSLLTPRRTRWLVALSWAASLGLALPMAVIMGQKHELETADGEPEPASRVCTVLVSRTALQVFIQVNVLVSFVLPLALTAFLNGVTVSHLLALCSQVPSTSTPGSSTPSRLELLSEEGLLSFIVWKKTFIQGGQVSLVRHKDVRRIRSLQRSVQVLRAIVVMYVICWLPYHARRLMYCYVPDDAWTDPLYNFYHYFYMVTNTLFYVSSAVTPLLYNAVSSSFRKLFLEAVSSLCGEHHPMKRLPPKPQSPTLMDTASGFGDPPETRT

[7] = Adverse effects in dosed animals; format: in vivo; settings: animals dosed in the DAT knockout mouse study
[8] = molecular target: K-opioid (Homo sapiens, UniProt P41145); assay: GPCR cross reactivity, high-content assay format; format: cell-based
Sequence of K-opioid (P41145 whole entry): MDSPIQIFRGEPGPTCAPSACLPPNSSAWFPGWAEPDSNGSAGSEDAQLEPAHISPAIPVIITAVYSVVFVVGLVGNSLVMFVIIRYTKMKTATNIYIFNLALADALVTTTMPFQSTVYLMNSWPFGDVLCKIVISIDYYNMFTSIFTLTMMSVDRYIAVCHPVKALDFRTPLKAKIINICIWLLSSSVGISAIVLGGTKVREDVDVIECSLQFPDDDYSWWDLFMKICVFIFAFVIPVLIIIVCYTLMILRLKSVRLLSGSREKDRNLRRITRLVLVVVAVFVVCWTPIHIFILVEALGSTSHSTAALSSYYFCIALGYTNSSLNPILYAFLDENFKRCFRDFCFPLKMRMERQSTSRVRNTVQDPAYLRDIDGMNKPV

[9] = tested on: dopamine transporter knockout (DAT−/−) mice; assay: Open field locomotor activity in dopamine transporter knockout mice; format: in vivo, mouse; settings: 2 hr post-treatment
How it was run: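 Male and female DAT KO mice on a C57BL/6J background, 12–24 wk, 18–30 g, age- and sex-matched, randomised, tested early in the light cycle. After 30 min open-field acclimation, dosed at 10 ml/kg i.p. (vehicle 4% DMSO in saline) or p.o. as HCl salt in distilled water (after 5 daily water-gavage habituations). Infrared beam-break horizontal distance in 5-min bins; total summed 30–150 min.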

[10] = molecular target: T2, NTR2; assay: NTR2 counterscreen, same high-content β-arrestin format; format: cell-based; settings: high-content assay format
Target sequence in this assay (O95665 whole entry, species assumed): as the sequence (O95665 whole entry) above

[11] = molecular target: mouse NTR (Mus musculus, UniProt O88319); assay: [125I]-NT radioligand binding to cell membranes; settings: [125I]-NT 0.02 nM
Sequence of mouse NTR (O88319 whole entry): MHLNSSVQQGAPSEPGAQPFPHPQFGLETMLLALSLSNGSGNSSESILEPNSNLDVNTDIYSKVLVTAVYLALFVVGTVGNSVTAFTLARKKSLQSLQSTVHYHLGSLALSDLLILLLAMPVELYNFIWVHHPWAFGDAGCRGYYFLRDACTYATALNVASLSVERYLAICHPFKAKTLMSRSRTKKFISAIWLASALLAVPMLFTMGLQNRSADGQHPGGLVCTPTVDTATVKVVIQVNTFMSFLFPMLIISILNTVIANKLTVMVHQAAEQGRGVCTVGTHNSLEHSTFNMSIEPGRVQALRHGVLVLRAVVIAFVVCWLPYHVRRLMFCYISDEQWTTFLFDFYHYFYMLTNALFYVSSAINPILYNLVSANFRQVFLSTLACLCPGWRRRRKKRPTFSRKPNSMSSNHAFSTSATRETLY

[12] = molecular target: GPR55 (Homo sapiens, UniProt Q9Y2T6); assay: GPCR cross reactivity, high-content assay format; format: cell-based
Sequence of GPR55 (Q9Y2T6 whole entry, species assumed): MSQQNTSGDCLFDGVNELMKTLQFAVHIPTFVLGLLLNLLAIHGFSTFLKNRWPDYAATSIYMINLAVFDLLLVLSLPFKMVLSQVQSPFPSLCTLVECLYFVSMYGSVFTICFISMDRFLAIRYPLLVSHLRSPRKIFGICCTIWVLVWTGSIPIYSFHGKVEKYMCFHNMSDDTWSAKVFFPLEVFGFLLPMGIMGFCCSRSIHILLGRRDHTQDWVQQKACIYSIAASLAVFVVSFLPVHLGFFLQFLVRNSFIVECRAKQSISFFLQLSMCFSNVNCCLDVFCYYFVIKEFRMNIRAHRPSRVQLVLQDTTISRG

- EC50 (β-Arrestin2-GFP NTR1 potency) ([1]; relative to the EC100 (100 nM) of the NT(8–13) peptide control, average ± SEM (n=4 unless otherwise noted in parentheses)): not active
Compound: COc1cc2nc(C3CC3)nc(C3CCN(c4ccccc4OC)CC3)c2cc1OC [19a]

- Emax [1]: 100%
Compound: COc1cc2nc(C3CC3)nc(N3CCN(c4ccccc4OC)CC3)c2cc1OC [compound 7]
- activity in Ca2+ flux assay, compound alone [2]: no activity

- cross reactivity [3]: no cross reactivity
- effect on the potency of NT in the NTR1 high-content (β-arrestin2-GFP) assay ([1]; 18 (SBI-553) 0.5−356 nM): no effect
- activity in Ca2+ flux assay, compound alone ([4]; compound alone, without NT): no activity
- shift of the NT EC50 in the Ca2+ flux assay ([4]; rightward shift in the presence of 2.15 μM compound): > 30 fold
- enhancement of neurotensin peptide binding [5]: significant enhancement
- enhancement of neurotensin peptide binding [6]: but not human NTR2
- cross reactivity [8]: no cross reactivity
- cross reactivity [10]: no cross reactivity
- enhancement of neurotensin peptide binding [11]: significant enhancement
- cross reactivity [12]: no cross reactivity
Compound: COc1ccccc1C1CCN(c2nc(C3(F)CC3)nc3ccc(N(C)CCO)cc23)CC1 [compound 18, 2-({2-(1-Fluoro-cyclopropyl)-4-[4-(2-methoxy-phenyl)-piperidin-1-yl]-quinazolin-6-yl}-methyl-amino)-ethanol]
- adverse effects in dosed animals [7]: did not show any adverse effects
- effect on basal hyperlocomotion ([9]; IP dosing, 12 mg/kg): attenuated hyperlocomotion
- effect on basal hyperlocomotion ([9]; PO dosing, 10, 30 or 100 mg/kg as the HCl salt): attenuated hyperlocomotion
